Compounds with a hit are over-represented: about 2.3% of the library has one in this group of screens.
CTSL1 counter = counter-screen for PFM18AAP inhibitors: inhibitors of F. hepatica cathepsin L1; inhibition, % at 5.96 µM; recombinant F. hepatica cathepsin L1, Z-Leu-Arg-MCA fluorescence; actives 0.49% (n = 300,000); AID 1906;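 active = inhibition above the mean of all tested compounds plus 3 SD, set per screening campaign, cut at about 17% in these data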;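 also: 0% = plate median of test compound wells and 100% = 1 µM Z-Phe-Ala-diazomethylketone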
UBC13 inh = human UBC13 polyubiquitination inhibition; P61088; UBC13 polyubiquitin chain formation, TR-FRET; inhibition, % at 20 µM; actives 0.47% (n = 330,000); in the data active = inhibition above about 45%, passing the limit was not always enough
Target sequence (P61088 whole entry, looked up): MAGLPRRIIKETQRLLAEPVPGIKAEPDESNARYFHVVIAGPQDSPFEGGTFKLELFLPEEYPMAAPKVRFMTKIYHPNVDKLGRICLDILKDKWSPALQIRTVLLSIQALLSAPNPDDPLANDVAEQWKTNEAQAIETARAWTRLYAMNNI
UCH37 DUB inh = blocks the human deubiquitinase UCH37 | Q9Y5K5 | purified proteasome/UCH37, Ub-AMC cleavage fluorescence | inhibition, % (concentration not given with the values) | actives 0.33% (n = 330,000);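 active = mean inhibition over replicate wells above about 20%, limit read from the data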;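 also: 0% = compound-free wells with enzyme and 100% = wells lacking proteasome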
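System: Proteasome-associated human UCH37 deubiquitinase; Input: 0.15 nM proteasome in added enzyme buffer; Also added: Ub-AMC substrate from 1 µM stock; Incubation: 30 min compound-proteasome preincubation then 25 min substrate reaction, room temperature; Detection: fluorescence, ex 355 nm, em 460 nm; Read-out: % inhibition of Ub-AMC cleavage fluorescence; Benchmarks: no-proteasome and no-compound wells.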
PREPL inhibitor = inhibits the human prolyl oligopeptidase-like enzyme. recombinant PREPL, fluorescence polarization activity-based probe. inhibition, % at 5.96 µM. actives 0.68% (n = 320,000). AID 2751; in the data active = inhibition above about 43%;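 also: 0% = enzyme with DMSO and 100% = wells lacking enzyme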
PP5 primary = inhibitors of human protein phosphatase 5 (PP5). P53041. purified PP5c, OMFP substrate fluorescence. AID 1987. actives 0.18% (n = 320,000). inhibition, % at 6.7 µM;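 active = inhibition above the campaign's mean inhibition across all tested compounds plus 3 SD, cut at about 9.5% in these data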;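 also: 0% = DMSO only and 100% = 100 µM cantharidin control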
PP1 inh = counter-screen for PP5 inhibitors: inhibitors of human PP1-alpha; inhibition, % at 6.7 µM; P62136; AID 2235; actives 0.9% (n = 320,000); purified PP1alpha, OMFP fluorescence;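 active = inhibition above the mean inhibition of all tested compounds plus 3 SD, computed separately for each screening campaign, cut at about 15% in these data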
Target sequence (P62136 whole entry, looked up): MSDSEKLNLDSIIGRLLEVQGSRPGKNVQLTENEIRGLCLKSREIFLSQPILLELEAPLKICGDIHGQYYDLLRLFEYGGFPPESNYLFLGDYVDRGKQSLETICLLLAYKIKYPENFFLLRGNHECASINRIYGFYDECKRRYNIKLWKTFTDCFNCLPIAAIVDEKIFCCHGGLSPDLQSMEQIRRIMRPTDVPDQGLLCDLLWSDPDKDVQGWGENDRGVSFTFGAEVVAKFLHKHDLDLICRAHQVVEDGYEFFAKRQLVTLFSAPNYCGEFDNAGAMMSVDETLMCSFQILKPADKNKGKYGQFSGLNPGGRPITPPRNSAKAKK
PP1 inh confirm = confirmation of human PP1 phosphatase inhibitors | shares compounds with PP1 inh | inhibition, % at 6.7 µM | actives 52% (n = 1,900) | purified PP1alpha, OMFP substrate fluorescence;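 active = mean PP1 inhibition above a set limit taken from the earlier primary screen, cut at about 15% in these data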
PP5 inh counter = inhibits human PP5 phosphatase in PP1 counter-screen; shares compounds with PP1 inh; purified PP5c, OMFP fluorescence; inhibition, % at 6.7 µM; actives 4% (n = 1,900);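 active = mean PP5 inhibition over triplicate wells above about 9.5% taken from the earlier PP1 screen, limit read from the data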
Numbers without * were called inactive; ? = inconclusive; / = no result given.

SMILES	CTSL1 counter	UBC13 inh	UCH37 DUB inh	PREPL inhibitor	PP5 primary	PP1 inh	PP1 inh confirm	PP5 inh counter
CCN(Cc1ccccc1)S(=O)(=O)c1ccc(C(=O)Nc2nnc(-c3ccccc3OC)o2)cc1	2.5	-17.1	-18.7	7.8	-1.9	30.3*	30.0*	1.1
CCCCCN1C=CC=C/C1=C\C=C(C#N)C#N	4.9	-48.0	15.5	14.4	4.3	-4.4	/	/
CC(C)N=C(N)N=C(N)Nc1ccc(Cl)cc1	-1.0	8.3	0.9	12.8	2.9	0.5	/	/
CCCCNC(=O)N(O)C1N(N=Cc2cccnc2)C(=S)SC1(C)C (stereo not drawn)	/	/	6.4	/	/	/	/	/
Cc1ccc(NS(=O)(=O)c2cc([N+](=O)[O-])ccc2NNC(=S)Nc2cccc(Cl)c2)c(C)c1	2.4	/	6.1	10.2	8.3	26.1*	29.2*	8.4
CC(C)C(=O)Nc1ccc(C(=O)c2ccccc2)cc1	-1.6	2.9	1.8	4.3	1.2	-75.1	-0.6	-3.5
COC(=O)c1ccc(C(O)=C(C#N)c2nc3ccccc3s2)cc1	/	/	12.7	/	/	/	/	/
CCCCN(CC)S(=O)(=O)c1ccc(C(=O)Nc2nnc(COC)o2)cc1	-6.9	-10.6	0.4	7.0	3.6	19.1*	6.1	-1.0
CC(=NOCC(=O)Nc1c(C)cc(C)cc1C)c1ccc2c(c1)OCCO2	/	/	4.8	/	/	/	/	/
C#CCOc1ccc(Br)cc1C=NO	/	/	1.1	/	/	/	/	/
Cc1occc1-c1nnc(SCC(=O)Nc2nccs2)n1Cc1ccco1	0.2	-1.6	0.6	-0.7	-1.0	29.7*	-5.5	-4.5
C#CCn1c(=NC(=O)c2sc3ccccc3c2Cl)sc2cc(S(N)(=O)=O)ccc21	1.3	/	-6.2	-21.6	-0.2	27.7*	33.9*	-4.7
O=C1C(=O)N(Cc2ccco2)C(c2cccc(Cl)c2)/C1=C(\O)c1ccc2c(c1)OCCO2 (stereo not drawn)	1.2	-29.2	4.1	2.2	2.5	19.1*	4.7	7.1
Cc1ccc(S(=O)(=O)N2[C@@H](c3ccc(Cl)cc3)C(C(=O)O)=CC[C@H]2c2ccc(Cl)c(Cl)c2)cc1	1.7	-22.3	0.0	-2.5	3.4	21.1*	15.6*	3.1
O=C(O)c1ccc(C=NNc2ncc(Cl)cc2Cl)cc1	/	/	12.5	/	/	/	/	/
Cc1ccccc1NC(=O)C1C2CCC(O2)C1C(=O)O (stereo not drawn)	5.3	-7.9	3.6	-3.4	62.8*	50.8*	31.7*	40.6*
CN1CCN(C(c2ccccn2)c2cc(Cl)c3cccnc3c2O)CC1 (stereo not drawn)	0.6	-0.9	7.3	17.4	9.3	72.3*	58.6*	6.0
CC(=NNC(=S)NC(C)C)c1ccccc1	/	/	3.5	/	/	/	/	/
C#CCn1c(=NC(=O)c2ccc(S(=O)(=O)N3CCc4ccccc4C3)cc2)sc2cc(S(N)(=O)=O)ccc21	2.5	8.4	-153.3	-41.5	-1.4	25.8*	27.5*	-3.6
COc1cc(C=NNc2ccccc2[N+](=O)[O-])ccc1OC(=O)c1ccccc1F	/	/	9.8	/	/	/	/	/
CCCOc1ccc(C2C(C(=O)c3ccc(C)o3)=C(O)C(=O)N2Cc2ccco2)cc1 (stereo not drawn)	3.0	-21.6	4.4	15.9	-2.1	27.0*	38.9*	-3.6
Cn1c(=O)c2c(nc(NN=C3CCCc4ccccc43)n2Cc2ccc(F)cc2)n(C)c1=O	/	/	-16.2	/	/	/	/	/
COC(=O)c1c(-c2ccc(S(C)(=O)=O)cc2)sc2cc(OC)ccc12	/	?	-60.8	38.4	/	/	/	/
CC(=O)N1CCN(CC(=O)Nc2cc([N+](=O)[O-])ccc2Cl)CC1	-2.4	-11.3	6.8	-0.1	-0.3	0.6	/	/
CCCN(CCC)S(=O)(=O)c1ccc(C(=O)Nc2nnc(CSC)o2)cc1	0.7	-10.6	-0.6	-0.7	-2.2	23.7*	21.7*	-2.3

Bioassay records: PubChem BioAssay, several laboratories
